Sampled rows, rich in hits. Any-hit rate of the full collection: about 1.3%.
TCR CD3 inh: inhibitors of human TCR-CD3 interaction | inhibition, % at 9.4 µM | 360,000 compounds, 0.37% hits | TAMRA-labeled TCR probe fluorescence, biochemical | AID 651800; in the data active means inhibition above about 19%;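 further: recombinant mutant TCR 2C K166C tagged with TAMRA read by polarization; 0% = receptor in buffer alone and 100% = receptor with positive control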
DDE Tn7 FP inh: inhibitors of Tn7 peptide binding to human fibrin DD(E) | P02675 | FP displacement of FITC-Tn7 peptide from fibrin DD(E); 0% = median of compound wells per plate | inhibition, % at 8.3 µM | 370,000 compounds, 0.13% hits | AID 720508;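 active means inhibition above the mean of compounds falling within the control limits plus 3 SD of them, cut at about 14% in these data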;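 further: 0% = plate median of compound wells and 100% = 10 µM Aha-Tn7 peptide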
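Test system: human clot-derived fibrin DD(E) complex / Quantity: 2 µM final DD(E) protein / Incubation: 10 min plus 3 h, room temperature / Measured by: fluorescence polarization / Benchmarks: high control of 10 µM Aha-Tn7 peptide / Replicates: singlicate testing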
HTRA1 inhibitor: blocks human HTRA1 serine peptidase | Q92743 | recombinant HTRA1, FP-rhodamine activity-based probe, fluorescence polarization | inhibition, % at 5.96 µM | 340,000 compounds, 0.5% hits | AID 504803; in the data active means inhibition above about 36%;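 further: 0% = enzyme with DMSO and 100% = wells lacking enzyme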
mABHD4 FP: inhibitors of mouse ABHD4 | Q8VD66 | purified mABHD4, FP-Rh probe fluorescence polarization | inhibition, % at 8.92 µM | 370,000 compounds, 0.54% hits | AID 720543;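 active means inhibition exceeding the mean over every tested compound plus 3 SD, cut at about 30% in these data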;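 further: 0% = plate median of compound wells and 100% = S159A mutant with DMSO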
Target sequence (Q8VD66 whole entry, looked up): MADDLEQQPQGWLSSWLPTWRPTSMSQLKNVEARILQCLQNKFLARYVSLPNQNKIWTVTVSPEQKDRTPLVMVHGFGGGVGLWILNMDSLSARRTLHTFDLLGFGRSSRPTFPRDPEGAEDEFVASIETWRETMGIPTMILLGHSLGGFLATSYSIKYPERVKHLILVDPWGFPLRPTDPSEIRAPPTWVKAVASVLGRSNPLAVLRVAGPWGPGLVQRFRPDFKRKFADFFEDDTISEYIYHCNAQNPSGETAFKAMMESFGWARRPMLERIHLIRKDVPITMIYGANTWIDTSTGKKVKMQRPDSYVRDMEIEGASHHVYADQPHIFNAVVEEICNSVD
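Material: mouse ABHD4 enzyme, wild type; Benchmarks: S159A mutant high control, sample median low control; Buffer or medium: HEPES pH 7.0, NaCl, Pluronic buffer; Signal: fluorescence polarization; Read-out: percent inhibition of probe binding, normalized to plate controls; Timing: pre-incubation 45 min, probe exposure 60 min, at 25 °C; Dosing: 8.92 µM, single dose.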
Tn6 DDE FP: DD(E)-Tn6 binding inhibition, primary FP screen; Fibrin DD(E) TRITC-Tn6 fluorescence polarization displacement; inhibition, % at 8.3 µM; 370,000 compounds, 0.21% hits;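 active means inhibition above a per-campaign cutoff: mean of compounds within control limits plus 3 SD, cut at about 15% in these data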;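 further: 0% = median of all compound wells on the plate and 100% = blocking peptide control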
HTRA1 inh conf: confirmation of human HTRA1 inhibitors; inhibition, % at 5.96 µM; recombinant HTRA1, FP-rhodamine activity-based probe, fluorescence polarization; shares compounds with HTRA1 inhibitor; 1,600 compounds, 66% hits; AID 540248;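 active means mean inhibition over three repeats above a set limit taken from the earlier primary screen, cut at about 37% in these data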;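 further: 0% = HTRA1 with DMSO and 100% = wells lacking HTRA1; inhibitors block probe binding so polarization drops and inhibition rises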
An asterisk follows results filed as active.

What do the screens show for `Cc1ccc(Cn2c(=N)c(C(=O)NCc3ccco3)cc3c(=O)n4ccccc4nc32)cc1`?
TCR CD3 inh: 8.0; DDE Tn7 FP inh: 0.5; HTRA1 inhibitor: 41.6*; mABHD4 FP: 11.9; Tn6 DDE FP: -0.7; HTRA1 inh conf: -36.1

How did O=C1CCC(C(=O)OCC(=O)c2ccccc2)N1 (stereo unspecified) do in these assays?
TCR CD3 inh: -8.1; DDE Tn7 FP inh: 4.1; HTRA1 inhibitor: 2.6; mABHD4 FP: 4.3; Tn6 DDE FP: -3.0

Results for COc1cc(C(C(=O)NC(C)(C)C)N(C(=O)CNC(=O)c2cccs2)c2ccc(C(C)C)cc2)cc(OC)c1OC (stereo unspecified) ?
TCR CD3 inh: -6.7; DDE Tn7 FP inh: -4.6; HTRA1 inhibitor: 39.3*; mABHD4 FP: 5.3; Tn6 DDE FP: 1.1; HTRA1 inh conf: 48.9*

What do the screens show for `O=C(OCCc1ccccc1)c1cc(O)c(O)c(O)c1`?
TCR CD3 inh: 16.8; DDE Tn7 FP inh: -4.8; HTRA1 inhibitor: 55.7*; mABHD4 FP: 16.8; Tn6 DDE FP: -2.9; HTRA1 inh conf: 86.6*

How did O=C(CSc1nc(-c2ccccc2)cc(=O)[nH]1)Nc1ccccc1F do in these assays?
TCR CD3 inh: -4.7; DDE Tn7 FP inh: -3.9; HTRA1 inhibitor: -4.9; mABHD4 FP: -3.5; Tn6 DDE FP: 0.5

Results for O=C(COc1ncnc2c(Cl)cc(Cl)cc12)NCCC1=CCCCC1 ?
TCR CD3 inh: 6.4; DDE Tn7 FP inh: -1.3; HTRA1 inhibitor: -0.4; mABHD4 FP: 1.3; Tn6 DDE FP: 1.2

What do the screens show for `OCc1ccc(O)c2ncccc12`?
TCR CD3 inh: 5.2; DDE Tn7 FP inh: 6.3; HTRA1 inhibitor: 21.7; mABHD4 FP: 8.3; Tn6 DDE FP: 2.8

What do the screens show for `Oc1ccc(N=Nc2ccccc2C(F)(F)F)c2cccnc12`?
TCR CD3 inh: -3.5; DDE Tn7 FP inh: 9.2; HTRA1 inhibitor: 53.5*; mABHD4 FP: 7.3; Tn6 DDE FP: -0.4; HTRA1 inh conf: 74.7*

Results for COc1ccccc1N1CCN(CC(=O)NCc2ccc(Cl)cc2)CC1 ?
TCR CD3 inh: -1.8; DDE Tn7 FP inh: -8.7; HTRA1 inhibitor: 4.5; mABHD4 FP: -1.0; Tn6 DDE FP: -5.1

Results for CCn1c(CSc2nccn2C)nc2cc(C(=O)O)ccc21 ?
HTRA1 inhibitor: 37.8*; HTRA1 inh conf: 48.2*

What do the screens show for `COc1c(Cl)ccc(Cl)c1C(=O)NC(=O)Nc1nc(C)cc(C)n1`?
TCR CD3 inh: -3.8; DDE Tn7 FP inh: 3.5; HTRA1 inhibitor: -1.3; mABHD4 FP: 6.8; Tn6 DDE FP: 6.0

How did C[C@H](CO)N1C[C@H](C)[C@@H](CN(C)S(=O)(=O)c2cccs2)Oc2ccc(NC(=O)Nc3ccccc3)cc2C1=O do in these assays?
TCR CD3 inh: -3.8; DDE Tn7 FP inh: -0.4; HTRA1 inhibitor: -21.8; mABHD4 FP: -12.7; Tn6 DDE FP: -6.2

What do the screens show for `Cc1ccc2c(c1)c1c(n2C)-c2[nH]ncc2CC1`?
TCR CD3 inh: 4.0; DDE Tn7 FP inh: 0.9; HTRA1 inhibitor: 37.0*; mABHD4 FP: 24.6; Tn6 DDE FP: -1.6; HTRA1 inh conf: 19.8

What do the screens show for `Cc1ccc(CNc2ccc(N3CCOCC3)cc2)s1`?
TCR CD3 inh: 0.4; DDE Tn7 FP inh: -8.5; HTRA1 inhibitor: 36.4*; mABHD4 FP: 27.2; Tn6 DDE FP: -6.8; HTRA1 inh conf: 3.1

Results for O=C(O)c1ccc(N/N=C/c2ccc(-c3ccccc3)cc2)cc1 ?
TCR CD3 inh: 2.4; DDE Tn7 FP inh: -2.8; HTRA1 inhibitor: -12.6; mABHD4 FP: 26.8; Tn6 DDE FP: -10.0

What do the screens show for `COc1ccc(C2=CC(=O)N(Nc3ccccc3)C2=O)cc1`?
TCR CD3 inh: 7.0; DDE Tn7 FP inh: -6.9; mABHD4 FP: 17.4; Tn6 DDE FP: -11.2

What do the screens show for `NC(=O)/C(=N\OC(=O)c1ccco1)c1nc(-c2ccc(Br)cc2)cs1`?
TCR CD3 inh: 3.8; DDE Tn7 FP inh: 5.5; HTRA1 inhibitor: 66.5*; mABHD4 FP: 13.7; Tn6 DDE FP: -1.0; HTRA1 inh conf: 46.9*

How did CCCn1c(CNc2ccccc2O)nc2ccccc21 do in these assays?
TCR CD3 inh: -4.6; DDE Tn7 FP inh: -3.1; HTRA1 inhibitor: 44.2*; mABHD4 FP: 26.8; Tn6 DDE FP: -1.2; HTRA1 inh conf: 59.3*
